# From PubChem
# Hits are enriched below; roughly 2.3% of the tested compounds scored in any of these assays.
# TRPC4 PAM: allosterically enhances the mouse TRPC4 cation channel | HEK293 TRPC4beta/mu-opioid, DAMGO EC20, Fluo-4 Ca2+ flux; hits give high values | B-score at 10 µM | 310,000 compounds, 0.42% hits | Q9QUQ5;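 active = B-score of calcium response area above 5 SD of library B-scores, with initial fluorescence ratio within 5 SD of library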;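 also: B-score of integrated fluorescence ratio over time as area under calcium response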
# Target sequence (Q9QUQ5 whole entry, looked up): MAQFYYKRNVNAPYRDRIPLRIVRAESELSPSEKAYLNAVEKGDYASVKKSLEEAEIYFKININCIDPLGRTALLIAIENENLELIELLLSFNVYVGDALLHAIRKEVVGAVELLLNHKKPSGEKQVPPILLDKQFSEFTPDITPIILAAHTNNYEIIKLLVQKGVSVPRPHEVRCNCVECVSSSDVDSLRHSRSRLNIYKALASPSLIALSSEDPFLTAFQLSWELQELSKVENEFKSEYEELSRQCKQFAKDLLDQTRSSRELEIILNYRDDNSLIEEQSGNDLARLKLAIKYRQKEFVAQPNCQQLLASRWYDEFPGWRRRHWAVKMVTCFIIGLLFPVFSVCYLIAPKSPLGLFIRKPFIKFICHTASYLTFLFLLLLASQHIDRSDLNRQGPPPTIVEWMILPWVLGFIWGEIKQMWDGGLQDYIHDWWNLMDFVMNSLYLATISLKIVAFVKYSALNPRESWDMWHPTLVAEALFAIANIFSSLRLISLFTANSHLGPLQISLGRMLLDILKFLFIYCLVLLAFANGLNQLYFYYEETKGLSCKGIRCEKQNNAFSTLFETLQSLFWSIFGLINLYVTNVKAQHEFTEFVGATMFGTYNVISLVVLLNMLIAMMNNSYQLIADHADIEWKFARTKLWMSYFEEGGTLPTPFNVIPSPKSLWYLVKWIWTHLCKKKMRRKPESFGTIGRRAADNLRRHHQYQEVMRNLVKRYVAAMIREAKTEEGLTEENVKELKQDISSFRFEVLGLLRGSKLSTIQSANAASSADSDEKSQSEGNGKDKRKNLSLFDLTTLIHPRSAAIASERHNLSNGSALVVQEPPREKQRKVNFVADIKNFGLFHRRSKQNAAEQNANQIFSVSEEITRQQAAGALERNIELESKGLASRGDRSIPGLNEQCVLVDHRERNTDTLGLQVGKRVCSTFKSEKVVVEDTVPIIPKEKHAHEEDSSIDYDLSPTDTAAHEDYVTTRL
# TRPC6 act: activates the mouse TRPC6 cation channel | Q61143 | 310,000 compounds, 0.13% hits | HEK293-TRPC6 membrane potential dye fluorescence; hits give high values | B-score at 10 µM;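 active = B-score of the integrated fluorescence ratio above library mean plus 3 SD, and starting fluorescence ratio within library mean plus 5 SD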;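 also: higher score means more depolarization so channel activation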
# TRPC4 act: opens the mouse TRPC4 cation channel | HEK293 TRPC4beta/mu-opioid, Fluo4 calcium fluorescence; hits give high values | Q9QUQ5 | B-score at 10 µM | 310,000 compounds, 0.49% hits;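 active = B-score above 5 SD of library B-scores, and initial fluorescence ratio not above library mean plus 5 SD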;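 also: positive B-score marks a calcium rise read as TRPC4 activation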
#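 Assay system: HEK293 cells stably co-expressing mouse TRPC4beta and mu-opioid receptor / Timing: Fluo4 dye loading 45 min at room temperature, 110 s recording / Signal: Fluo4 calcium-sensitive dye fluorescence, kinetic, 1 Hz baseline / Read-out: integrated baseline-normalised fluorescence ratio, converted to per-well B score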
# TRPC6 inh: blocks the mouse TRPC6 cation channel; 310,000 compounds, 1.1% hits; HEK293-TRPC6, membrane potential dye, ACh-evoked depolarization; hits give low values; B-score at 10 µM; Q61143;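 active = B-score under library mean minus 3 SD, initial fluorescence not abnormally high, positive integrated signal ratio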;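 also: B-score derived from integrated fluorescence ratio over the kinetic read; more negative B-score means stronger inhibition of depolarization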
# TRPC4 inh: TRPC4 (mouse) channel inhibition | Q9QUQ5 | HEK293 TRPC4beta/mu-opioid, DAMGO-evoked Fluo4 calcium flux; hits give low values | B-score at 10 µM | 300,000 compounds, 0.39% hits | AID 2247;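 active = B-score over 3 SD under the library average, no early fluorescence shift, positive overall ratio signal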
#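 Assay system: TRPC4beta/mu-opioid receptor HEK293 cell line; compound dosing: single concentration per test compound; detection: Fluo4 Ca2+ flux fluorescence; evaluation: per-well B score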
# TRPC4 spec 2: second check of whether TRPC6 inhibitors also affect mouse TRPC4. shares compounds with TRPC6 inh. HEK293 TRPC4/MOR, membrane potential dye fluorescence; channel activated by saturating DAMGO dose. inhibition, % at 10 µM. 920 compounds, 42% hits. AID 2776;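 active = compounds whose fluorescence signal differed from control wells by over 3 SD, either direction, in both duplicate plates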
# TRPC4 spec: tests whether TRPC6 inhibitors also affect mouse TRPC4 | 920 compounds, 61% hits | HEK293 TRPC4/mu-opioid, membrane potential fluorescence | shares compounds with TRPC6 inh | AID 2777 | activity change, negative = inhibition, % at 10 µM;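 active = rise or fall in signal beyond 3 SD of buffer-only wells in both replicate plates, either sign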;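 also: integrated kinetic ratio of fluorescence range over baseline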
# HEK293 MPD ctr 2-1: second counter-screen for TRPC6 inhibitors: parental HEK293 cells. shares compounds with TRPC6 inh. parental HEK293 membrane potential dye fluorescence; maximal acetylcholine challenge after compound addition. signal change vs control, % at 10 µM. 920 compounds, 31% hits;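 active = membrane potential signal moving either way by over 3 SD of the maximum-effect control, in both duplicate plates, meaning non-specific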
# HEK293 MPD ctr-1: checks TRPC6 inhibitor effects in parental HEK293 cells; shares compounds with TRPC6 inh; parental HEK293 membrane potential dye fluorescence; membrane potential signal change, % at 10 µM; 920 compounds, 60% hits; AID 2780;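 active = membrane potential signal shifting up or down by more than 3 SD of buffer-only wells, on both duplicate plates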
# HEK293 MPD ctr-2: counter-screen for TRPC6 modulators: effect in parental HEK293 cells. shares compounds with TRPC6 inh. membrane potential dye fluorescence. membrane potential signal change, % at 10 µM. 2,400 compounds, 51% hits. AID 488924;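 active = membrane potential signal moves up or down beyond 5 SD from buffer-only wells, on both duplicate plates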
# HEK293 MPD ctr 2-2: second check of TRPC6 modulator effects in parental HEK293 cells | shares compounds with TRPC6 inh | membrane potential dye fluorescence; after compound, maximal acetylcholine stimulation | inhibition, % at 10 µM | 2,400 compounds, 14% hits;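 active = membrane potential signal drops by more than 5 SD from the mean control signal, in both duplicate plates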;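 also: plate controls were acetylcholine ECmax control wells for no effect and buffer only wells for full effect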
# TRPC4/MOR mod: tests whether TRPC6 modulators also affect mouse TRPC4; shares compounds with TRPC6 inh; HEK293 TRPC4/mu-opioid, membrane potential fluorescence; percent change from control (negative = decrease, positive = increase), % at 10 µM; 2,400 compounds, 69% hits;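 active = membrane potential signal moved up or down beyond 5 SD of buffer control wells, in both duplicate plates, actives on both sides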;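 also: plate controls were assay buffer wells for no effect and DAMGO maximal-effect wells for full effect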
# TRPC4 ctr inh 2: second selectivity test of TRPC6 modulators against mouse TRPC4; HEK293 TRPC4/mu-opioid, membrane potential dye fluorescence; stimulated with maximal-effect DAMGO; shares compounds with TRPC6 inh; 2,400 compounds, 55% hits; inhibition, % at 10 µM;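 active = drop in membrane potential signal beyond 5 SD of the control wells in both duplicate plates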;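 also: TRPC4 counter screen for TRPC6 hits run under conditions tuned for TRPC6 not TRPC4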
# TRPC6 block conf: mouse TRPC6 inhibitor confirmation; shares compounds with TRPC6 inh; inhibition, % at 10 µM; 3,300 compounds, 43% hits; HEK293-TRPC6, membrane potential dye, ACh-evoked depolarization;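 active = fluorescence ratio falls more than 5 SD below the full-stimulation control mean, in both duplicate runs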;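 also: integrated fluorescence ratio of peak minus minimum over baseline after agonist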
# TRPC6 act conf: confirmation of mouse TRPC6 activators. HEK293-TRPC6 membrane potential dye fluorescence, FDSS. activation, % at 10 µM. shares compounds with TRPC6 inh. AID 488961. 2,800 compounds, 11% hits;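 active = ratio signal rise beyond 5 SD above unstimulated control wells' mean, seen in both duplicate runs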;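 also: plate controls were buffer EC0 wells for no effect and acetylcholine ECmax response for full effect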
# The depositor's hits bear a star; i = inactive; . = no result given; ! = not confirmed by another sample.
SMILES,TRPC4 PAM,TRPC6 act,TRPC4 act,TRPC6 inh,TRPC4 inh,HEK293 MPD ctr-2,HEK293 MPD ctr 2-2,TRPC4/MOR mod,TRPC4 ctr inh 2,TRPC6 block conf,TRPC6 act conf,others
C[n+]1c2n(c3ccccc31)N=C(c1ccccc1)CS2,i,i,i,-5.2*!,i,-159%*,i,-26%*,50%*,i,i,
Cc1cc(N2C(=O)NC(=O)CC2C)c(C)cc1C(C)C (stereo not drawn),i,i,i,-5.1*,i,i,i,i,i,i,i,
CN(c1ccccc1)S(=O)(=O)c1cccc(C(=O)N2CCN(c3ccccn3)CC2)c1,i,12*,i,-7.2*,i,144%*,i,38%*,i,64%*,94%*,
Cc1ccc(-c2nn(-c3cccc(F)c3)cc2CNCc2cccnc2)o1,i,i,121*,-5.7*,i,i,i,41%*,85%*,i,i,
Cc1cc(N=Nc2ccccc2)c(NCC(O)C(O)C(O)CO)cc1C (stereo not drawn),i,i,i,-8.1*,i,.,.,.,.,80%*,i,TRPC4 spec 2=32%*;TRPC4 spec=-30%*;HEK293 MPD ctr 2-1=i;HEK293 MPD ctr-1=-542%*
CN1CCN(CCCN(Cc2cccs2)C(=S)Nc2ccc(Cl)cc2)CC1,i,i,i,i,i,.,.,.,.,.,.,
Cc1ccc(S(=O)(=O)N2CCN(C(=O)c3cccc(-n4cccc4)c3)CC2)cc1,i,14*,i,-13*,i,i,i,i,i,i,i,
CCN1C(=S)SC(=O)C1=C1C=C(C)N(CCO)C(C)=C1,i,40*,47*,i,i,812%*,159%*,134%*,i,.,458%*,
CCOc1ccc(S(=O)(=O)NCCC(=O)N2CC(C)CC(C)C2)cc1 (stereo not drawn),i,i,i,i,i,.,.,.,.,.,.,
Cc1ccc(Nc2n[nH]c(C)c2[N+](=O)[O-])cc1,i,i,i,i,i,.,.,.,.,.,.,
Cc1ccccc1NS(=O)(=O)c1ccc(C(=O)NCC2CCCO2)cc1 (stereo not drawn),i,i,i,i,i,.,.,.,.,.,.,
CSc1ccccc1NC(=O)c1ccccc1N(Cc1ccccc1)S(C)(=O)=O,i,i,i,-5.2*,i,142%*,i,30%*,i,i,.,
COc1ccc(S(=O)(=O)NNc2nc(C)cc(C)n2)cc1Br,i,i,i,i,i,.,.,.,.,.,.,
C[N+]1(C)CCCC(OC(=O)C(O)(c2ccccc2)c2ccccc2)C1 (stereo not drawn),i,i,i,-13*,i,.,.,.,.,94%*,i,TRPC4 spec 2=i;TRPC4 spec=i;HEK293 MPD ctr 2-1=-23%*;HEK293 MPD ctr-1=i
O=C(CCc1nc2ccccc2c(=O)[nH]1)N1CCN(C/C=C/c2ccccc2)CC1,i,i,i,i,i,.,.,.,.,.,.,
CN(Cc1cccc(F)c1)C(=O)c1ccccc1Sc1ccccc1C#N,i,i,i,i,i,.,.,.,.,.,.,
Cc1ccc(C)c(N2CC(O)(c3cccs3)[N+]3=C2CCCC3)c1 (stereo not drawn),i,i,i,i,i,.,.,.,.,.,.,
COc1ccc(OC)c(/C=C2\SC(=S)N(C(C(=O)O)c3ccccc3)C2=O)c1 (stereo not drawn),i,18*,i,i,i,412%*,i,83%*,i,i,175%*,
CCCCn1cnc2sc3c(c2c1=N)CCCC3,i,i,i,-7.1*,i,.,.,.,.,i,i,TRPC4 spec 2=62%*;TRPC4 spec=-17%*;HEK293 MPD ctr 2-1=i;HEK293 MPD ctr-1=-228%*
Cn1ccnc1C(=O)c1ccc(Cl)c(S(=O)(=O)N2CCOCC2)c1,i,i,i,i,i,.,.,.,.,.,.,
COCc1[nH]nc2c1C(c1c(F)cccc1Cl)C(C#N)=C(N)O2 (stereo not drawn),i,i,i,-5.6*,i,i,i,i,i,i,i,
CCN1CCN(c2ccc(S(=O)(=O)N3CCOCC3)cc2NC(=O)c2ccc(Cl)s2)CC1,i,i,i,i,i,.,.,.,.,.,.,
Cc1cc(N)c2cc(NC(=O)/C=C/c3ccccc3Cl)ccc2n1,i,i,i,-5.5*,i,i,i,i,i,i,i,
O=C(NC1CCCCC1)N1CCN(c2ccccc2)CC1,i,i,i,i,i,.,.,.,.,.,.,
S=C1N(c2ccccc2)C(c2ccc(Br)cc2)N2CCCN12 (stereo not drawn),i,i,i,-10*,i,.,.,.,.,68%*,i,TRPC4 spec 2=i;TRPC4 spec=i;HEK293 MPD ctr 2-1=18%*;HEK293 MPD ctr-1=i
CCC1Oc2ccccc2N(CC(=O)NCC2CCCO2)C1=O (stereo not drawn),i,i,i,i,i,.,.,.,.,.,.,
